According to ChEMBL document CHEMBL1764951, “Synthesis of a new 4-aza-2,3-didehydropodophyllotoxin analogues as potent cytotoxic and antimitotic agents” (2011):
Counter-ions that a name gives are not always drawn. The source made the active and inactive calls. The rule behind the calls is not given here.

Tests used:
MCF7 = test: Cytotoxicity against human MCF7 cells after 48 hrs by sulforhodamine B based ELISA; type: functional; conditions: MCF7, 48 h
Summary of the method: (§1)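 Lines were grown in DMEM with 10% FBS and 2 mM L-glutamine, plated at densities set by doubling time, and held 24 h at 37 °C, 5% CO2. Drugs were tested at 0.1, 1, 10 and 100 µM in triplicate wells for 48 h. Cells were fixed with cold TCA (10% final) for 60 min at 4 °C, stained 20 min with 0.4% SRB in 1% acetic acid, and eluted with 10 mM Tris base. A540 was read with a 690 nm reference. GI50 came from [(Ti−Tz)/(C−Tz)]×100 = 50; runs were repeated three times.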

A2780 = test: Cytotoxicity against human A2780 cells after 48 hrs by sulforhodamine B based ELISA; type: functional; conditions: A2780, 48 h; summary of the method: as §1
KB = test: Cytotoxicity against human KB cells after 48 hrs by sulforhodamine B based ELISA; type: functional; summary of the method: as §1
A549 [1] = test: Cytotoxicity against human A549 cells after 48 hrs by sulforhodamine B based ELISA; type: functional; conditions: A549, 48 h; summary of the method: as §1
COLO 205 = test: Cytotoxicity against human COLO205 cells after 48 hrs by sulforhodamine B based ELISA; type: functional; conditions: COLO 205, 48 h; summary of the method: as §1
A549 [2] = test: Cell cycle arrest in human A549 cells assessed as accumulation at G2/M phase at 10 uM after 48 hrs using propidium iodide staining by flow cytometry (reference value: 23.1%); type: functional
[3] = Inhibition of tubulin polymerization at 3 uM after 1 hr fluorescence analysis relative to control
Summary of the method: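 The cell-free fluorescence kit assay used PEM buffer, 1 mM GTP and compound at 3 µM final. Polymerization was followed as reporter incorporation into microtubules, read at 460 nm emission for 1 h at 37 °C, with podophyllotoxin as the positive control. Percent inhibition was expressed relative to the untreated control.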

A549 [4] = test: Cell cycle arrest in human A549 cells assessed as accumulation at S phase at 10 uM after 48 hrs using propidium iodide staining by flow cytometry (reference value: 5.2%); type: functional
Tubulin (Homo sapiens) [5] = molecular target: T1, Tubulin (Homo sapiens) (UniProt P68371+Q9H4B7+P0DPH7+P68366+Q13509+Q71U36+P04350+Q3ZCM7+P07437+P68363+Q9BQE3+Q6PEY2+Q13885+Q9BVA1+Q9BUF5); test: Inhibition of tubulin polymerization in human A549 cells assessed as disrupted microtubule organization at 1 uM after 48 hrs by immunohistochemistry; type: cell-based
Summary of the method: (§2)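 A-549 cells on glass coverslips were treated 48 h with compound at 5 µM or podophyllotoxin at 1 µM. They were fixed in 3% paraformaldehyde/0.02% glutaraldehyde in PBS, permeabilized in −20 °C methanol, and blocked 1 h in 1% BSA. Staining used a mouse monoclonal anti-tubulin antibody and an FITC-conjugated secondary. Microtubule network integrity was assessed by confocal microscopy.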

A549 [6] = test: Induction of apoptosis in human A549 cells assessed as activation of caspase 3 at 5 uM after 48 hrs by fluorimetric assay relative to control; type: functional
Summary of the method: (§3)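 A-549 cells in 6-well plates at 60–80% confluence were given compound at 5 µM, with podophyllotoxin at 1 µM as the positive control. The methods give 24 h incubation; the legend gives 48 h. Cells were scraped, lysed by syringe in lysis buffer on ice 10–20 min, and spun at 13,200 rpm for 20 min at 4 °C. The supernatant was assayed fluorimetrically with an AMC-conjugated caspase-3 substrate. Values are the mean ± SD of two experiments, each in triplicate.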

Tubulin (Homo sapiens) [7] = molecular target: T1, Tubulin (Homo sapiens); test: Inhibition of tubulin polymerization in human A549 cells assessed as disrupted microtubule organization at 5 uM after 48 hrs by immunohistochemistry; type: cell-based; summary of the method: as §2
A549 [8] = test: Cell cycle arrest in human A549 cells assessed as accumulation at G1 phase at 10 uM after 48 hrs using propidium iodide staining by flow cytometry (reference value: 71.6%); type: functional
A549 [9] = test: Cell cycle arrest in human A549 cells assessed as accumulation at S phase at 1 uM after 48 hrs using propidium iodide staining by flow cytometry (reference value: 5.2%); type: functional
A549 [10] = test: Cell cycle arrest in human A549 cells assessed as accumulation at G1 phase at 1 uM after 48 hrs using propidium iodide staining by flow cytometry (reference value: 71.6%); type: functional
A549 [11] = test: Induction of apoptosis in human A549 cells assessed as activation of caspase 3 at 1 uM after 48 hrs by fluorimetric assay relative to control; type: functional; summary of the method: as §3
A549 [12] = test: Cell cycle arrest in human A549 cells assessed as accumulation at G2/M phase at 1 uM after 48 hrs using propidium iodide staining by flow cytometry (reference value: 23.1%); type: functional

SMILES	GI50 (MCF7) [nM]	GI50 (A2780) [nM]	GI50 (KB) [nM]	GI50 (A549 [1]) [nM]	GI50 (COLO 205) [nM]	also measured
COc1cc(C2C3=C(COC3=O)Nc3ccc4cc[nH]c4c32)ccc1F (stereo not drawn)	2100	2300	170	2200	–	–
COc1cc(C2C3=C(COC3=O)Nc3ccc4cc[nH]c4c32)ccc1O (stereo not drawn)	2300	–	–	–	2500	–
COc1cc(C2C3=C(COC3=O)Nc3ccc4cc(C)[nH]c4c32)cc(OC)c1OC (stereo not drawn)	–	–	2000	–	–	–
COc1ccc(C2C3=C(COC3=O)Nc3ccc4nn[nH]c4c32)c(F)c1 (stereo not drawn)	< 100	–	–	–	–	–
COc1ccc(C2C3=C(COC3=O)Nc3ccc4cc(C)[nH]c4c32)c(F)c1 (stereo not drawn)	< 100	2300	2200	–	2700	–
COc1cc(C2C3=C(COC3=O)Nc3ccc4cn[nH]c4c32)ccc1F (stereo not drawn)	2700	–	–	2300	–	–
COc1ccc(C2C3=C(COC3=O)Nc3ccc4cc[nH]c4c32)cc1[N+](=O)[O-] (stereo not drawn)	–	–	–	–	2400	–
COc1cccc2c1C(=O)c1c(O)c3c(c(O)c1C2=O)C[C@@](O)(C(=O)CO)C[C@@H]3O[C@H]1C[C@H](N)[C@H](O)[C@H](C)O1 [DOXORUBICIN HYDROCHLORIDE]	130	< 100	130	< 100	< 100	–
COc1nc2c(c(OC)n1)C(c1cc(OC)c(OC)c(OC)c1)C1=C(COC1=O)N2 (stereo not drawn)	2400	–	170	2100	160	Activity (A549 [2]): 48.2%; inhibition [3]: 63.7%; Activity (A549 [4]): 12.7%; inhibition (Tubulin (Homo sapiens) [5]): Active; fold change (FC) (A549 [6]): 2; inhibition (Tubulin (Homo sapiens) [7]): Active; Activity (A549 [8]): 38.9%
COc1nc2c(c(OC)n1)C(c1ccc(F)c(OC)c1)C1=C(COC1=O)N2 (stereo not drawn)	–	–	2200	2600	–	–
COc1ccc(C2C3=C(COC3=O)Nc3ccc4cn[nH]c4c32)cc1O (stereo not drawn)	–	–	–	–	2600	–
COc1cc([C@@H]2c3cc4c(cc3[C@H](O)[C@H]3COC(=O)[C@H]23)OCO4)cc(OC)c1OC [PODOFILOX]	–	–	–	–	–	Activity (A549 [9]): 7.1%; inhibition [3]: 80.7%; Activity (A549 [10]): 31.4%; fold change (FC) (A549 [11]): 4; Activity (A549 [12]): 61.5%; inhibition (Tubulin (Homo sapiens) [5]): Active; inhibition (Tubulin (Homo sapiens) [7]): Active
COc1ccc(C2C3=C(COC3=O)Nc3ccc4cc[nH]c4c32)cc1O (stereo not drawn)	2900	2700	2200	2300	190	–
COc1cc(C2C3=C(COC3=O)Nc3ccc4cn[nH]c4c32)ccc1O (stereo not drawn)	2000	–	–	–	2000	–
COc1cc(C2C3=C(COC3=O)Nc3c2cc(OC)c(OC)c3OC)ccc1O (stereo not drawn)	2900	–	–	–	–	–
COc1ccc(C2C3=C(COC3=O)Nc3ccc4nc(S)[nH]c4c32)cc1O (stereo not drawn)	2700	–	–	–	–	–
COc1cc(C2C3=C(COC3=O)Nc3ccc4ncsc4c32)cc(OC)c1OC (stereo not drawn)	–	2300	2100	2400	2500	Activity (A549 [2]): 53.1%; inhibition [3]: 49.4%; Activity (A549 [4]): 4.4%; inhibition (Tubulin (Homo sapiens) [5]): Active; fold change (FC) (A549 [6]): 2; inhibition (Tubulin (Homo sapiens) [7]): Active; Activity (A549 [8]): 42.4%
COc1cc(C2C3=C(COC3=O)Nc3ccc4nn[nH]c4c32)cc(OC)c1OC (stereo not drawn)	–	–	2900	–	–	–
COc1cc(C2C3=C(COC3=O)Nc3ccc4cc(C)[nH]c4c32)ccc1F (stereo not drawn)	2600	2400	–	2100	–	Activity (A549 [2]): 55.6%; inhibition [3]: 45.3%; Activity (A549 [4]): 8.8%; inhibition (Tubulin (Homo sapiens) [5]): Active; fold change (FC) (A549 [6]): 2; inhibition (Tubulin (Homo sapiens) [7]): Active; Activity (A549 [8]): 35.4%
COc1cc([C@@H]2c3cc4c(cc3[C@@H](O[C@@H]3O[C@@H]5CO[C@@H](C)O[C@H]5[C@H](O)[C@H]3O)[C@H]3COC(=O)[C@H]23)OCO4)cc(OC)c1O [ETOPOSIDE]	2100	1300	300	3080	130	–
COc1cc(C2C3=C(COC3=O)Nc3ccc4nc(C)sc4c32)ccc1[N+](=O)[O-] (stereo not drawn)	150	–	–	–	–	–
COc1ccc(C2C3=C(COC3=O)Nc3onc(-c4ccc(Cl)cc4)c32)cc1O (stereo not drawn)	–	–	2700	–	–	–
COc1cc(C2C3=C(COC3=O)Nc3ccc4cc[nH]c4c32)cc(OC)c1OC (stereo not drawn)	–	2700	2000	2400	2300	–
